Measured values taken from article PMC10213863 (Cell Reports Medicine, 2023).

Tests used:
[1] = tested on: B cell receptor; assay: B cell receptor-mediated activation in human blood; format: cell-based; settings: up to 16 μM; n = 2, data not shown
Method in brief: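 Heparinized human blood was given a 3-fold serial dilution of test compound, top 16 μM, for 1.5 h at 37°C. B cells were then activated with 50 μg/mL anti-human IgM for 20 min at 37°C. Samples were lysed/fixed and permeabilized, then stained for pAkt([…]) and CD20. Readout was by flow cytometry.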

[2] = target: TLR9 (Mus musculus, UniProt Q9EQU3); assay: Murine whole blood assay, ODN-IFN-α; format: cell-based
Method in brief: (§1)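 Fresh human blood or 129/Sv mouse blood was taken into citrate and diluted 1:1 with RPMI1640. It was pre-incubated 30 min at 37°C, 5% CO2 with increasing concentrations of test compound or 0.25% v/v DMSO (final). Blood was then stimulated with TLR agonists at doses from earlier work, or with R848 (3 μM), and cytokines were quantified. Viability was checked by ATPlite luminescence.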

[3] = target: T1, TLR9 (Homo sapiens, UniProt Q9NR96); assay: Human whole blood assay, ODN-IFN-α; format: cell-based
T1 sequence (Q9NR96 26-1032): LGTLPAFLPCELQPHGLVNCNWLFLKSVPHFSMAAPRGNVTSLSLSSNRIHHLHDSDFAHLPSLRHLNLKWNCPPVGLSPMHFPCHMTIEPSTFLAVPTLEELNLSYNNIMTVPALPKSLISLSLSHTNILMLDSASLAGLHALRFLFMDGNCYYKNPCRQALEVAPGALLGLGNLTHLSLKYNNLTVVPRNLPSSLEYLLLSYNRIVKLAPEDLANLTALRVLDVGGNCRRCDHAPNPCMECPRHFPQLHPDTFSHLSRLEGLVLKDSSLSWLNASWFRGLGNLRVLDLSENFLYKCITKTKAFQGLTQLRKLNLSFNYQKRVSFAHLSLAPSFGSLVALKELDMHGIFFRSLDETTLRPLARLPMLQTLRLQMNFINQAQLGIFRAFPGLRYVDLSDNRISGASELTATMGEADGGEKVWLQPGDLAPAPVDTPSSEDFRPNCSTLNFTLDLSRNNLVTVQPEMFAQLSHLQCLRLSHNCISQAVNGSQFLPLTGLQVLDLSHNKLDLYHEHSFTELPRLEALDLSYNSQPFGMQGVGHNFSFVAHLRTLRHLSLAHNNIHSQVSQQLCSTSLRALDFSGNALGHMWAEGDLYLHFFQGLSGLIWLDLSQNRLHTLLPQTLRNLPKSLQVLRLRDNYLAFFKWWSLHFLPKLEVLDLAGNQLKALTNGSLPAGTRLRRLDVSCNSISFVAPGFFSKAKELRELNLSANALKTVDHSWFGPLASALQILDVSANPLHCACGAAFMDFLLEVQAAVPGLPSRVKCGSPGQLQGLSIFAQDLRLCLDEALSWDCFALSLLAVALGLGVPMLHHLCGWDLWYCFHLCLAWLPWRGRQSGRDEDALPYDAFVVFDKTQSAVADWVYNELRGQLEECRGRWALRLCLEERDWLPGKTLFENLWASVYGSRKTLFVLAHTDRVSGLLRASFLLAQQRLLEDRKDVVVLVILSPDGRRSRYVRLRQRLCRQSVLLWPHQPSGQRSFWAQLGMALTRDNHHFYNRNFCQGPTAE
Method in brief: as §1

[4] = target: TLR7/8 (Homo sapiens, UniProt Q9NR97); assay: Human neutrophil ROS production, R848 stimulation; format: cell-based
[5] = target: T2, TLR7 (Mus musculus, UniProt P58681); format: in vivo; settings: mice; single oral dose 5 mg/kg
T2 sequence (P58681 27-1050): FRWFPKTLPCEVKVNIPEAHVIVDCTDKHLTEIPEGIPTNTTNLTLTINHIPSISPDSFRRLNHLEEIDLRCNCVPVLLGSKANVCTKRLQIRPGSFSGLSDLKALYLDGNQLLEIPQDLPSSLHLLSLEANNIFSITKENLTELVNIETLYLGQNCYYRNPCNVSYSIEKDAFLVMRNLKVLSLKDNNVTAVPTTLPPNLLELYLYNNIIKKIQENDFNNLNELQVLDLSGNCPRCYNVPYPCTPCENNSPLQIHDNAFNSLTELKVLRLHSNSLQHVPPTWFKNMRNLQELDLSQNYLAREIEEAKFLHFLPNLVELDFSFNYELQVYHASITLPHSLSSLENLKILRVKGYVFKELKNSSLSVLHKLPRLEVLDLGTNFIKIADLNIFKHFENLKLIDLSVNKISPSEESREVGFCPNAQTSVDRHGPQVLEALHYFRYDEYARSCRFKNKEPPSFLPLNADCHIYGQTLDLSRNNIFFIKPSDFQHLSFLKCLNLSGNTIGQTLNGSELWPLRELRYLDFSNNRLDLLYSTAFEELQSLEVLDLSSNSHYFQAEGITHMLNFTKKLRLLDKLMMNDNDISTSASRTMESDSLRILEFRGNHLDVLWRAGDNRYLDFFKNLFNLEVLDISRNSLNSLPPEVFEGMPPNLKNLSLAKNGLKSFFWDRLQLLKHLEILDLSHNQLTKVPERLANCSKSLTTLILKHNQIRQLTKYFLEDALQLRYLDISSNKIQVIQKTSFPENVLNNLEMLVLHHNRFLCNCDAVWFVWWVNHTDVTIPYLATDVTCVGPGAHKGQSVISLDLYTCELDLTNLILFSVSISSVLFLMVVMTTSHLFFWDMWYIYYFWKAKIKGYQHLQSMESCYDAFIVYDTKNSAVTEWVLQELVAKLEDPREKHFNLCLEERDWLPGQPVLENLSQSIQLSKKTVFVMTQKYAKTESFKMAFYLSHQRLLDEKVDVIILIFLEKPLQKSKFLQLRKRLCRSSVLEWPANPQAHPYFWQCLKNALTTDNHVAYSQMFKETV

[6] = target: TLR2/6 (Homo sapiens, UniProt O60603+Q9Y2C9); assay: Ramos Blue reporter B cell line, FSL-1 stimulation; format: cell-based; settings: Ramos cells; up to 10 μM; n = 4, data not shown
Method in brief: (§2)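 Ramos Blue B reporter cells were pre-treated 30 min at 37°C, 5% CO2 with increasing concentrations of test compound or 0.25% v/v DMSO. They were then stimulated with the respective agonist, and reporter activity was read.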

[7] = target: NOD1 (Homo sapiens, UniProt Q9Y239); assay: Ramos Blue reporter B cell line, Tri-DAP stimulation; format: cell-based; settings: Ramos cells; up to 10 μM; n = 4, data not shown
Method in brief: as §2

[8] = target: T2, TLR7; assay: Chronic TLR7 activation in vivo assay; settings: 129/Sv mice; R848 plus MHV370 vs R848 plus vehicle
Method in brief: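 129/Sv mice (5 per group) received R848 i.p. at 2.5 mg/kg daily for 14 days. From day 7, groups were dosed orally b.i.d. with test compound at 15 mg/kg or with vehicle. Naive mice served as reference. Blood RNA-seq counts were filtered (≥10 counts per million in ≥4 samples) and TMM-normalized in edgeR. Differential expression was analysed with limma.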

Sequence of TLR9 (Mus musculus, UniProt Q9EQU3) (Q9EQU3 26-1032): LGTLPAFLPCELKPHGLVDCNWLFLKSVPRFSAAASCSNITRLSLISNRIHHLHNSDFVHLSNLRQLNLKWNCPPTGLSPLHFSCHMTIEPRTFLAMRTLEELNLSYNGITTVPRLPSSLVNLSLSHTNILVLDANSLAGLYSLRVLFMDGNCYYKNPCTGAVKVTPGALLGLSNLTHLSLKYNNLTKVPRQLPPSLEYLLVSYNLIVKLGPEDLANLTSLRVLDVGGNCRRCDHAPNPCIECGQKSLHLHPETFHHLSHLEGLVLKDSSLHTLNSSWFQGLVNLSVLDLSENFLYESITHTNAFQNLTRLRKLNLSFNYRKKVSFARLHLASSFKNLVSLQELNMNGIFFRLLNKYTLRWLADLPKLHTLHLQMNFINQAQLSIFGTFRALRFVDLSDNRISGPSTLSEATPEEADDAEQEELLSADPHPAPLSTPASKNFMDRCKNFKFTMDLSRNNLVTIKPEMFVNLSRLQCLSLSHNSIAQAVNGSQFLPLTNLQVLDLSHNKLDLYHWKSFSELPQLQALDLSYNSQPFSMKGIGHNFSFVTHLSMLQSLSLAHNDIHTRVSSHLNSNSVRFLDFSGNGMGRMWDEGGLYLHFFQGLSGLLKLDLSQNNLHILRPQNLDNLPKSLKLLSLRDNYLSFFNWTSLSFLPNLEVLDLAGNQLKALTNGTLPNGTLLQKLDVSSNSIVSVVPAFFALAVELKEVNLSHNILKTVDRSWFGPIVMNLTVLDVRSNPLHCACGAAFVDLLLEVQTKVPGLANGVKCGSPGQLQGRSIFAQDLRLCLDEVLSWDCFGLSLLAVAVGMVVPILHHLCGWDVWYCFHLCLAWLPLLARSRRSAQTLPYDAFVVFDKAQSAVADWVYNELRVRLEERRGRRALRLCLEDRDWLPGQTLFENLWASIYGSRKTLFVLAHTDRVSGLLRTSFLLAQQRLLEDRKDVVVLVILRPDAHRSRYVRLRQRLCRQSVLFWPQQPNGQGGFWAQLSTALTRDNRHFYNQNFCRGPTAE
Sequence of TLR7/8 (Q9NR97 27-1041): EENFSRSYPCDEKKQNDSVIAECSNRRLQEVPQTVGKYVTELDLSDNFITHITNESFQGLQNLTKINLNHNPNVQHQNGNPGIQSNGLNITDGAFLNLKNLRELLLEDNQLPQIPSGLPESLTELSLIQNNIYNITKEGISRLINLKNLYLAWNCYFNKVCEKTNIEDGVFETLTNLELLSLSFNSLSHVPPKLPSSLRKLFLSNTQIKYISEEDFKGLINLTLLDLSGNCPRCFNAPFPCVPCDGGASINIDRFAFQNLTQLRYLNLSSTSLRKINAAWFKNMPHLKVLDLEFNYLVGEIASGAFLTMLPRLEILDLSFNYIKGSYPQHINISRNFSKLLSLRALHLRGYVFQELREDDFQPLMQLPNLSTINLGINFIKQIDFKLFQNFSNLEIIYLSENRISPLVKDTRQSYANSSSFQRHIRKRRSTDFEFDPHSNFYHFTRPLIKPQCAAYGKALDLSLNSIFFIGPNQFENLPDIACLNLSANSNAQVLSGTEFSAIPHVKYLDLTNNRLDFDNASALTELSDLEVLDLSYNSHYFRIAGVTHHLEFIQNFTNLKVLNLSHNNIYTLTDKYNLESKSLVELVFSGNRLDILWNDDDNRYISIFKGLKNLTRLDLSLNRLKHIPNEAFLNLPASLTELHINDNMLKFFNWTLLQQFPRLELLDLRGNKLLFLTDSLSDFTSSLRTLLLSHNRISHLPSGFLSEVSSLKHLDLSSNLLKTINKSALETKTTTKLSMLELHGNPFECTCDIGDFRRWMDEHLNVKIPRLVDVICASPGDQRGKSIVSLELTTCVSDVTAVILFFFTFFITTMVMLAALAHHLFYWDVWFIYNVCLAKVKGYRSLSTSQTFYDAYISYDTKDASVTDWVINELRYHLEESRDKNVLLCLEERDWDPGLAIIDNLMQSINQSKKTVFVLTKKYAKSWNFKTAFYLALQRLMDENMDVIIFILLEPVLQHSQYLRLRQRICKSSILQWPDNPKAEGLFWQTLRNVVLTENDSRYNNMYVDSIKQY
Sequence of TLR2/6 (O60603 21-784): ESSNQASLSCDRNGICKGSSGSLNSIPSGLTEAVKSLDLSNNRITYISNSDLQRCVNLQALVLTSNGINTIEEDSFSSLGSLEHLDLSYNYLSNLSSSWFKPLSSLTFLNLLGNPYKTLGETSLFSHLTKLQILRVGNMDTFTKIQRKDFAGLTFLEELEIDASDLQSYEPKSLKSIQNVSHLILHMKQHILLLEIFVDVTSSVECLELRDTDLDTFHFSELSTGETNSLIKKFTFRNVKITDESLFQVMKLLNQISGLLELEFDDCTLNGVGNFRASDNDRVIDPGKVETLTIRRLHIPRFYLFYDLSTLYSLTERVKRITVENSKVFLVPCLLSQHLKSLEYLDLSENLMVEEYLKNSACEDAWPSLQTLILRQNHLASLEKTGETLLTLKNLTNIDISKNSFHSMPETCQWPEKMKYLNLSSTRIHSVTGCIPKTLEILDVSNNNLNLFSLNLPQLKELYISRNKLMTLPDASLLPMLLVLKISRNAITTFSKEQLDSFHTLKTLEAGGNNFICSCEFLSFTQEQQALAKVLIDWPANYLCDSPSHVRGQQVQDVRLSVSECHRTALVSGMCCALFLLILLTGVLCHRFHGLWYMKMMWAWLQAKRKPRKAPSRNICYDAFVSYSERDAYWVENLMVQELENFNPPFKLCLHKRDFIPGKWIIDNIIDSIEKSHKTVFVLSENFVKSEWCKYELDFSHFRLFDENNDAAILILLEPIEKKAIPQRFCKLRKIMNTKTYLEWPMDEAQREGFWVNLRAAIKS
Sequence of TLR2/6 (Q9Y2C9 32-796): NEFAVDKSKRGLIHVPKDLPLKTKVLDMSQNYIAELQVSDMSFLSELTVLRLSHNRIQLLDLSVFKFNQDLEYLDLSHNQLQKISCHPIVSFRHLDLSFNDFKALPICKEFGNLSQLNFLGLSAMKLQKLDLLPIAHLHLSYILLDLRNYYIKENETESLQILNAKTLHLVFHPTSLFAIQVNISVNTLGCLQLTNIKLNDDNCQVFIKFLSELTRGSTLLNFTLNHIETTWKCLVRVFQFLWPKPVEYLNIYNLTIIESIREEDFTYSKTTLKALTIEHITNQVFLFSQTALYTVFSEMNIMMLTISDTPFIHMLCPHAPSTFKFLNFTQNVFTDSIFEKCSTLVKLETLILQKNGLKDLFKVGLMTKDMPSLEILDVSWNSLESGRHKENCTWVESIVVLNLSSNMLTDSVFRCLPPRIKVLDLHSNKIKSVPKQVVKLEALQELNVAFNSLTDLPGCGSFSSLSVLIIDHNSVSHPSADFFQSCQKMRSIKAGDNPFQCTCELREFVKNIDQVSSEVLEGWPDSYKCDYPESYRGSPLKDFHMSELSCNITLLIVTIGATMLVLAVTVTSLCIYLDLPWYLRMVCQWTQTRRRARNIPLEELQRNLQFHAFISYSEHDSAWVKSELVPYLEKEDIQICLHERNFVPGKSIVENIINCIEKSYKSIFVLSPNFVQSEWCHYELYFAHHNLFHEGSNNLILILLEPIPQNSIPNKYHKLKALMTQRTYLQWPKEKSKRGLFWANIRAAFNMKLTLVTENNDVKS
Sequence of NOD1 (Q9Y239 whole entry): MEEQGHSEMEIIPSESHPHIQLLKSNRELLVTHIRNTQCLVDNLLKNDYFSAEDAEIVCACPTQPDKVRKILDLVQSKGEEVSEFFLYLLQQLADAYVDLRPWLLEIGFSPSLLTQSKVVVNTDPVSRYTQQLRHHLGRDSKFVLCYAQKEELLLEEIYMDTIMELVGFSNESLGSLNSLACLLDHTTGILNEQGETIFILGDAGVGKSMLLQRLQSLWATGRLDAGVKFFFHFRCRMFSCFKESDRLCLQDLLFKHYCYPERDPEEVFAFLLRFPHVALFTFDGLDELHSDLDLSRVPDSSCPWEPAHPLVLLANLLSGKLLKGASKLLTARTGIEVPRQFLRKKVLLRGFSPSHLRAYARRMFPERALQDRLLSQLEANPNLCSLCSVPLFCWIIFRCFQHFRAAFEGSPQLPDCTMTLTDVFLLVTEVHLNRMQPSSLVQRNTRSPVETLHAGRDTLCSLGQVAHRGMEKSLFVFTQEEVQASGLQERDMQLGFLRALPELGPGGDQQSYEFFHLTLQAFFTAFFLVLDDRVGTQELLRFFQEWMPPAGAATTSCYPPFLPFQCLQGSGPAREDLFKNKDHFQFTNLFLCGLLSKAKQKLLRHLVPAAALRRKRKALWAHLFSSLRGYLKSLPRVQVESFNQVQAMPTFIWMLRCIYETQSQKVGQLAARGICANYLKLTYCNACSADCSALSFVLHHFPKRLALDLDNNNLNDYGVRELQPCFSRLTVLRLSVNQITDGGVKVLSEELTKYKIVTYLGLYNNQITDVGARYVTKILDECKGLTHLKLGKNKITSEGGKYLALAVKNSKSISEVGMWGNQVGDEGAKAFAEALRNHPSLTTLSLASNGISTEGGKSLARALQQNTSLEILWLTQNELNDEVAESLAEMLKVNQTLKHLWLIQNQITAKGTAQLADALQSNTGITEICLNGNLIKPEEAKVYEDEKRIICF

Structure (SMILES): Cc1cc(N2CCc3c(c(C)nn3CC34CCC(NC(=O)[C@@H]5COCCN5)(CC3)CC4)C2)c2cnn(C)c2n1 [MHV370, (S)-N-(4-((5-(1,6-dimethyl-1H-pyrazolo[3,4-b]pyridin-4-yl)-3-methyl-4,5,6,7-tetrahydro-1H-pyrazolo[4,3-c]pyridin-1-yl)methyl)bicyclo[2.2.2]octan-1-yl)morpholine-3-carboxamide]
- activation of B cell responses via the B cell receptor [1]: unaffected
- IC50 [2]: > 10 µM
- functional inhibition of TLR9 ([2]; mouse blood, up to 10 μM): did not show functional inhibition
- IC50 [3]: 1.32 µM
- IC50 [4]: 0.0038 ± 0.0008 µM
- CD69 expression on B cells, ex vivo R848 stimulation of blood [5]: marked inhibition of CD69 expression over a period of 8 h
- interference with TLR2/6-driven activity [6]: did not interfere
- interference with NOD1-driven activity [7]: did not interfere
- inflammatory pathways (ISGs, TLR and TNF pathways), gene set enrichment in blood [8]: all downregulated
